# The source made the active and inactive calls. No cut-off for these calls is given here.
# Key:
# Assay type in all cases: functional
# [1] = test system: Staphylococcus aureus; assay: Potentiation of ampicillin induced antibacterial activity against methicillin-resistant Staphylococcus aureus ATCC 43300 assessed as ampicillin MIC at 50 uM after 18 hrs by CLSI protocol based broth microdilution assay
# [2] = test system: Staphylococcus aureus; assay: Potentiation of ceftazidime induced antibacterial activity against methicillin-resistant Staphylococcus aureus USA100 assessed as ceftazidime MIC at 50 uM after 18 hrs by CLSI protocol based broth microdilution assay
# [3] = test system: Staphylococcus aureus; assay: Potentiation of ampicillin induced antibacterial activity against methicillin-resistant Staphylococcus aureus USA300 assessed as ampicillin MIC at 50 uM after 18 hrs by CLSI protocol based broth microdilution assay
# [4] = test system: Staphylococcus aureus; assay: Potentiation of ceftazidime induced antibacterial activity against methicillin-resistant Staphylococcus aureus USA300 assessed as ceftazidime MIC at 50 uM after 18 hrs by CLSI protocol based broth microdilution assay
# [5] = test system: Staphylococcus aureus; assay: Potentiation of cefoxitin induced antibacterial activity against methicillin-resistant Staphylococcus aureus USA300 assessed as cefoxitin MIC at 50 uM after 18 hrs by CLSI protocol based broth microdilution assay
# [6] = test system: Staphylococcus aureus; assay: Potentiation of methicillin induced antibacterial activity against methicillin-resistant Staphylococcus aureus ATCC 43300 assessed as fold change in methicillin MIC at 50 uM after 18 hrs by CLSI protocol based broth microdilution assay
# [7] = test system: Staphylococcus aureus; assay: Potentiation of methicillin induced antibacterial activity against methicillin-resistant Staphylococcus aureus USA300 assessed as fold change in methicillin MIC at 50 uM after 18 hrs by CLSI protocol based broth microdilution assay
# [8] = test system: Staphylococcus aureus; assay: Potentiation of oxacillin induced antibacterial activity against methicillin-resistant Staphylococcus aureus COL assessed as fold change in oxacillin MIC at 50 uM after 18 hrs by CLSI protocol based broth microdilution assay
# [9] = test system: Staphylococcus aureus; assay: Potentiation of oxacillin induced antibacterial activity against methicillin-resistant Staphylococcus aureus USA300 assessed as fold change in oxacillin MIC at 50 uM after 18 hrs by CLSI protocol based broth microdilution assay
# [10] = test system: Staphylococcus aureus; assay: Potentiation of oxacillin induced antibacterial activity against methicillin-resistant Staphylococcus aureus USA300 assessed as oxacillin MIC at 50 uM after 18 hrs by CLSI protocol based broth microdilution assay
# [11] = test system: Staphylococcus aureus; assay: Potentiation of oxacillin induced antibacterial activity against methicillin-resistant Staphylococcus aureus USA300 harboring stk1 deletion mutant assessed as oxacillin MIC at 50 uM after 18 hrs by CLSI protocol based broth microdilution assay
# [12] = test system: Staphylococcus aureus; assay: Upregulation of mecA gene expression in methicillin-resistant Staphylococcus aureus USA100 at 50 uM by RT-PCR method
# [13] = test system: Staphylococcus aureus; assay: Upregulation of mecA gene expression in methicillin-resistant Staphylococcus aureus USA300 at 50 uM by RT-PCR method
# [14] = test system: Staphylococcus aureus; assay: Upregulation of mecA gene expression in methicillin-resistant Staphylococcus aureus COL at 50 uM by RT-PCR method
# [15] = test system: Staphylococcus aureus; assay: Potentiation of oxacillin induced antibacterial activity against methicillin-resistant Staphylococcus aureus USA100 assessed as fold change in oxacillin MIC at 25 uM after 18 hrs by CLSI protocol based broth microdilution assay
# [16] = test system: Staphylococcus aureus; assay: Potentiation of ampicillin induced antibacterial activity against methicillin-resistant Staphylococcus aureus ATCC 43300 assessed as fold change in ampicillin MIC at 25 uM after 18 hrs by CLSI protocol based broth microdilution assay
# [17] = test system: Staphylococcus aureus; assay: Potentiation of ampicillin induced antibacterial activity against methicillin-resistant Staphylococcus aureus USA100 assessed as fold change in ampicillin MIC at 25 uM after 18 hrs by CLSI protocol based broth microdilution assay
# [18] = test system: Staphylococcus aureus; assay: Potentiation of ceftazidime induced antibacterial activity against methicillin-resistant Staphylococcus aureus USA300 assessed as fold change in ceftazidime MIC at 25 uM after 18 hrs by CLSI protocol based broth microdilution assay
# [19] = test system: Staphylococcus aureus; assay: Potentiation of cefoxitin induced antibacterial activity against methicillin-resistant Staphylococcus aureus USA300 assessed as fold change in cefoxitin MIC at 25 uM after 18 hrs by CLSI protocol based broth microdilution assay
# [20] = test system: Staphylococcus aureus; assay: Potentiation of ampicillin induced antibacterial activity against methicillin-resistant Staphylococcus aureus COL assessed as fold change in ampicillin MIC at 25 uM after 18 hrs by CLSI protocol based broth microdilution assay
# [21] = test system: Staphylococcus aureus; assay: Potentiation of oxacillin induced antibacterial activity against methicillin-resistant Staphylococcus aureus assessed as fold decrease in blaZ gene expression at 25 uM by RT-qPCR analysis
# In short: (§1)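 Fold dampening is the relative mRNA level of the gene, normalised to 16S rRNA, in oxacillin-treated cells divided by that in cells cotreated with oxacillin plus carbazole. Carbazole was used at 25 or 50 μM, as given in each line.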
# [22] = test system: Staphylococcus aureus; assay: Potentiation of oxacillin induced antibacterial activity against methicillin-resistant Staphylococcus aureus assessed as fold decrease in mecI gene expression at 25 uM by RT-qPCR analysis; in short: as §1
# [23] = test system: Staphylococcus aureus; assay: Potentiation of ampicillin induced antibacterial activity against methicillin-resistant Staphylococcus aureus ATCC 43300 assessed as ampicillin MIC at 25 uM after 18 hrs by CLSI protocol based broth microdilution assay
# [24] = test system: Staphylococcus aureus; assay: Potentiation of ceftazidime induced antibacterial activity against methicillin-resistant Staphylococcus aureus ATCC 43300 assessed as ceftazidime MIC at 25 uM after 18 hrs by CLSI protocol based broth microdilution assay
# [25] = test system: Staphylococcus aureus; assay: Potentiation of oxacillin induced antibacterial activity against methicillin-resistant Staphylococcus aureus COL assessed as oxacillin MIC at 25 uM after 18 hrs by CLSI protocol based broth microdilution assay
# [26] = test system: Staphylococcus aureus; assay: Potentiation of ceftazidime induced antibacterial activity against methicillin-resistant Staphylococcus aureus USA100 assessed as ceftazidime MIC at 25 uM after 18 hrs by CLSI protocol based broth microdilution assay
# [27] = test system: Staphylococcus aureus; assay: Potentiation of ampicillin induced antibacterial activity against methicillin-resistant Staphylococcus aureus USA300 assessed as ampicillin MIC at 25 uM after 18 hrs by CLSI protocol based broth microdilution assay
# [28] = test system: Staphylococcus aureus; assay: Potentiation of ceftazidime induced antibacterial activity against methicillin-resistant Staphylococcus aureus USA300 assessed as ceftazidime MIC at 25 uM after 18 hrs by CLSI protocol based broth microdilution assay
# [29] = test system: Staphylococcus aureus; assay: Potentiation of ampicillin induced antibacterial activity against methicillin-resistant Staphylococcus aureus COL assessed as ampicillin MIC at 25 uM after 18 hrs by CLSI protocol based broth microdilution assay
# [30] = test system: Staphylococcus aureus; assay: Potentiation of oxacillin induced antibacterial activity against methicillin-resistant Staphylococcus aureus USA300 assessed as oxacillin MIC at 25 uM after 18 hrs by CLSI protocol based broth microdilution assay
# [31] = test system: Staphylococcus aureus; assay: Potentiation of oxacillin induced antibacterial activity against methicillin-resistant Staphylococcus aureus USA300 harboring stk1 deletion mutant assessed as oxacillin MIC at 25 uM after 18 hrs by CLSI protocol based broth microdilution assay
# [32] = test system: Staphylococcus aureus; assay: Potentiation of oxacillin induced antibacterial activity against methicillin-resistant Staphylococcus aureus USA300 harboring stk1 deletion mutant co-transfected with a plasmid bearing stk1 assessed as fold change in oxacillin MIC at 25 uM after 18 hrs by CLSI protocol based broth microdilution assay
# [33] = test system: Staphylococcus aureus; assay: Upregulation of mecA gene expression in methicillin-resistant Staphylococcus aureus USA300 at 25 uM by RT-PCR method
structure (smiles),measurement,setting,value
Brc1ccc2[nH]c3ccc(Br)cc3c2c1,MIC,[1],16 µg/mL
same,MIC,[2],256 µg/mL
same,MIC,[3],8 µg/mL
same,MIC,[4],256 µg/mL
same,MIC,[5],64 µg/mL
same,fold change (FC),[6],1
same,fold change (FC),[7],4
same,fold change (FC),[8],4
same,fold change (FC),[9],2
same,MIC,[10],16 µg/mL
Brc1cccc2c1[nH]c1ccccc12,MIC,[1],4 µg/mL
same,MIC,[2],256 µg/mL
same,MIC,[3],8 µg/mL
same,MIC,[4],256 µg/mL
same,MIC,[5],16 µg/mL
same,fold change (FC),[6],1
same,fold change (FC),[7],4
same,fold change (FC),[8],1
same,fold change (FC),[9],4
same,MIC,[10],16 µg/mL
same,MIC,[11],0.25 µg/mL
same,Activity,[12],inactive
same,Activity,[13],inactive
same,Activity,[14],inactive
Brc1cccc2[nH]c3ccccc3c12,fold change (FC),[15],16
same,fold change (FC),[16],2
same,fold change (FC),[17],4
same,fold change (FC),[18],1
same,fold change (FC),[19],4
same,fold change (FC),[20],1
same,fold change (FC),[21],8.06
same,fold change (FC),[22],1.28
same,MIC,[23],16 µg/mL
same,MIC,[24],64 µg/mL
same,MIC,[25],512 µg/mL
same,MIC,[26],512 µg/mL
same,MIC,[27],2 µg/mL
same,MIC,[28],256 µg/mL
same,MIC,[29],32 µg/mL
same,MIC,[30],8 µg/mL
same,MIC,[31],0.25 µg/mL
same,fold change (FC),[32],8
same,Activity,[33],inactive

# Source: ChEMBL document CHEMBL5046302, “Identification and Evaluation of Brominated Carbazoles as a Novel Antibiotic Adjuvant Scaffold in MRSA” (2022)
